Values after ≈ are worked out from the molar mass of the structure shown.
Key:
Nakaseomyces glabratus = experiment: Antifungal activity against Candida glabrata ATCC 2001 after 48 hrs by broth microdilution method; type: functional; conditions: ATCC 2001, 48 h
Outline: (§1)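 Broth microdilution per NCCLS guidelines in MOPS-buffered RPMI 1640; starting inoculum 1-5 x 10^3 CFU/mL; plates incubated at 35 °C; MIC recorded after 48 h; fluconazole as reference; experiments repeated three times.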

HeLa = experiment: Cytotoxicity against human HeLa cells after 24 hrs by MTT assay; type: cell-based
Trichomonas vaginalis [1] = experiment: Antitrichomonas activity against metronidazole-susceptible Trichomonas vaginalis assessed as decrease in cell viability after 48 hrs by trypan blue exclusion method; type: functional
Candida albicans [2] = experiment: Antifungal activity against Candida albicans patient isolate after 48 hrs by broth microdilution method; type: functional; outline: as §1
[3] = Selectivity index, ratio of IC50 for human HeLa cells to MIC for metronidazole-susceptible Trichomonas vaginalis; type: toxicity; conditions: read-out: Selectivity Index
Candida albicans [4] = experiment: Antifungal activity against Candida albicans ATCC 14053 after 48 hrs by broth microdilution method; type: functional; conditions: ATCC 14053, 48 h; outline: as §1
Candida albicans [5] = experiment: Antifungal activity against Candida albicans ATCC 10231 after 48 hrs by broth microdilution method; type: functional; conditions: ATCC 10231, 48 h; outline: as §1
Candida albicans [6] = experiment: Antifungal activity against Candida albicans ATCC 66027 after 48 hrs by broth microdilution method; type: functional; conditions: ATCC 66027, 48 h; outline: as §1
Candida parapsilosis = experiment: Antifungal activity against Candida parapsilosis ATCC 22019 after 48 hrs by broth microdilution method; type: functional; conditions: Lodderomyces parapsilosis, ATCC 22019, 48 h; outline: as §1
Sporothrix schenckii = experiment: Antifungal activity against Sporothrix schenckii after 48 hrs by broth microdilution method; type: functional; outline: as §1
Cryptococcus neoformans = experiment: Antifungal activity against Cryptococcus neoformans after 48 hrs by broth microdilution method; type: functional; outline: as §1
[7] = tested on: Trichophyton mentagrophytes; experiment: Antifungal activity against Trichophyton mentagrophytes after 48 hrs by broth microdilution method; type: functional; outline: as §1
[8] = Selectivity index, ratio of IC50 for human HeLa cells to MIC for metronidazole-resistant Trichomonas vaginalis CDC085 ATCC 50143; type: toxicity; conditions: read-out: Selectivity Index
Trichomonas vaginalis [9] = experiment: Potency index, ratio of metronidazole MIC to test compound MIC for metronidazole-resistant Trichomonas vaginalis CDC085 ATCC 50143; type: functional
Trichomonas vaginalis [10] = experiment: Antitrichomonas activity against metronidazole-resistant Trichomonas vaginalis CDC085 ATCC 50143 assessed as decrease in cell viability after 48 hrs by trypan blue exclusion method; type: functional; conditions: CDC085 ATCC 50143, 48 h
Candida albicans [11] = experiment: Antifungal activity against Candida albicans MTCC 183 after 48 hrs by broth microdilution method; type: functional; conditions: MTCC 183, 48 h; outline: as §1

SMILES	MIC (Nakaseomyces glabratus) [µM]	IC50 (HeLa) [mM]	MIC (Trichomonas vaginalis [1]) [µM]	MIC (Candida albicans [2]) [µM]	selectivity ratio [3]	MIC (Candida albicans [4]) [µM]	MIC (Candida albicans [5]) [µM]	MIC (Candida albicans [6]) [µM]	MIC (Candida parapsilosis) [µM]	MIC (Sporothrix schenckii) [µM]	MIC (Cryptococcus neoformans) [µM]	MIC [7] [µM]	selectivity ratio [8]	Ratio (Trichomonas vaginalis [9])	MIC (Trichomonas vaginalis [10]) [µM]	MIC (Candida albicans [11]) [µM]
CN(C)C(=S)SC(=S)N1CCN(c2cccc(Cl)c2)CC1	> 139	> 5	139 (≈ 50 µg/mL)	34.7 (≈ 12.5 µg/mL)	36	> 139	> 139	> 139	8.66 (≈ 3.12 µg/mL)	34.7 (≈ 12.5 µg/mL)	139 (≈ 49.9 µg/mL)	34.7 (≈ 12.5 µg/mL)	18	1.3 - 9.5	278 (≈ 100 µg/mL)	69.3 (≈ 25 µg/mL)
CCSC(=S)N1CCN(C(=S)SC(=S)N(C)C)CC1	> 141	4.48	141 (≈ 49.9 µg/mL)	17.6 (≈ 6.23 µg/mL)	31	141 (≈ 49.9 µg/mL)	141 (≈ 49.9 µg/mL)	70.5 (≈ 24.9 µg/mL)	8.81 (≈ 3.12 µg/mL)	35.2 (≈ 12.5 µg/mL)	141 (≈ 49.9 µg/mL)	35.2 (≈ 12.5 µg/mL)	15	1.3 - 11.2	282 (≈ 99.9 µg/mL)	70.5 (≈ 24.9 µg/mL)
COc1ccccc1N1CCN(C(=S)SC(=S)N(C)C)CC1	> 140	4.33	281 (≈ 99.9 µg/mL)	> 140	15	> 140	> 140	70.2 (≈ 25 µg/mL)	70.2 (≈ 25 µg/mL)	140 (≈ 49.9 µg/mL)	> 140	140 (≈ 49.9 µg/mL)	6	1.3 - 9.5	702 (≈ 250 µg/mL)	140 (≈ 49.9 µg/mL)
CCCCNC(=S)N1CCN(C(=S)SC(=S)N(C)C)CC1	> 137	2.84	68.5 (≈ 25 µg/mL)	137 (≈ 49.9 µg/mL)	41	> 137	> 137	> 137	137 (≈ 49.9 µg/mL)	137 (≈ 49.9 µg/mL)	> 137	137 (≈ 49.9 µg/mL)	20	1.3 - 11.2	137 (≈ 49.9 µg/mL)	> 137
CN1CCN(C(=S)SC(=S)N(C)C)CC1	190 (≈ 50.1 µg/mL)	1.22	47.5 (≈ 12.5 µg/mL)	95 (≈ 25 µg/mL)	26	95 (≈ 25 µg/mL)	190 (≈ 50.1 µg/mL)	47.5 (≈ 12.5 µg/mL)	190 (≈ 50.1 µg/mL)	95 (≈ 25 µg/mL)	190 (≈ 50.1 µg/mL)	95 (≈ 25 µg/mL)	12	1.3 - 9.5	95 (≈ 25 µg/mL)	95 (≈ 25 µg/mL)
CCOC(=O)N1CCN(C(=S)SC(=S)N(C)C)CC1	156 (≈ 50.1 µg/mL)	0.53	77.9 (≈ 25 µg/mL)	156 (≈ 50.1 µg/mL)	6	156 (≈ 50.1 µg/mL)	> 156	38.9 (≈ 12.5 µg/mL)	156 (≈ 50.1 µg/mL)	77.9 (≈ 25 µg/mL)	156 (≈ 50.1 µg/mL)	77.9 (≈ 25 µg/mL)	3	1.3 - 9.5	156 (≈ 50.1 µg/mL)	156 (≈ 50.1 µg/mL)
OC(Cn1cncn1)(Cn1cncn1)c1ccc(F)cc1F [FLUCONAZOLE]	13.1 (≈ 4 µg/mL)			3.26 (≈ 0.998 µg/mL)		0.39 (≈ 0.119 µg/mL)	3.26 (≈ 0.998 µg/mL)	1.63 (≈ 0.499 µg/mL)	6.53 (≈ 2 µg/mL)	6.53 (≈ 2 µg/mL)	6.53 (≈ 2 µg/mL)	> 105				
CN(C)C(=S)SC(=S)N1CCN(C(=S)NCCc2ccccc2)CC1	> 121	> 5	60.5 (≈ 25 µg/mL)	> 121	> 83	> 121	> 121	> 121	> 121	> 121	> 121	> 121	> 20	1.3 - 11.2	242 (≈ 99.9 µg/mL)	> 121
CC1CCCN(C(=S)SC(=S)N(C)C)C1 (stereo not given)	95.4 (≈ 25 µg/mL)	2.9	47.7 (≈ 12.5 µg/mL)	23.9 (≈ 6.26 µg/mL)	60	95.4 (≈ 25 µg/mL)	95.4 (≈ 25 µg/mL)	47.7 (≈ 12.5 µg/mL)	23.9 (≈ 6.26 µg/mL)	23.9 (≈ 6.26 µg/mL)	47.7 (≈ 12.5 µg/mL)	23.9 (≈ 6.26 µg/mL)	30	1.5 - 3.8	95.4 (≈ 25 µg/mL)	47.7 (≈ 12.5 µg/mL)
CN(C)C(=S)SC(=S)N1CCN(C(=S)SCCCC#N)CC1	> 127	> 5	63.6 (≈ 25 µg/mL)	> 127	> 79	> 127	> 127	> 127	> 127	127 (≈ 50 µg/mL)	> 127	127 (≈ 50 µg/mL)	> 39	1.3 - 11.2	127 (≈ 50 µg/mL)	> 127
CN(C)C(=S)SC(=S)N1CCOCC1	100 (≈ 25 µg/mL)	4	100 (≈ 25 µg/mL)	200 (≈ 50.1 µg/mL)	40	50 (≈ 12.5 µg/mL)	25 (≈ 6.26 µg/mL)	100 (≈ 25 µg/mL)	200 (≈ 50.1 µg/mL)	100 (≈ 25 µg/mL)	200 (≈ 50.1 µg/mL)	100 (≈ 25 µg/mL)	10		400 (≈ 100 µg/mL)	50 (≈ 12.5 µg/mL)
CN(C)C(=S)SC(=S)N1CCN(C(=O)NC2CCCCC2)CC1	> 133	> 5	133 (≈ 49.9 µg/mL)	> 133	> 37	> 133	> 133	> 133	133 (≈ 49.9 µg/mL)	133 (≈ 49.9 µg/mL)	> 133	133 (≈ 49.9 µg/mL)	> 18	1.3 - 11.2	267 (≈ 99.9 µg/mL)	> 133
CCN(CC)C(=S)SC(=S)N(C)C	> 212	> 5	53 (≈ 12.5 µg/mL)	53 (≈ 12.5 µg/mL)	> 94	> 212	> 212	53 (≈ 12.5 µg/mL)	26.5 (≈ 6.26 µg/mL)	26.5 (≈ 6.26 µg/mL)	106 (≈ 25 µg/mL)	26.5 (≈ 6.26 µg/mL)	> 47	1.5 - 3.8	106 (≈ 25 µg/mL)	106 (≈ 25 µg/mL)
CN(C)C(=S)SC(=S)N1CCN(C(=S)NCc2ccccc2)CC1	> 125	> 5	125 (≈ 50 µg/mL)	> 125	> 40	> 125	> 125	> 125	> 125	125 (≈ 50 µg/mL)	> 125	125 (≈ 50 µg/mL)	> 20	1.3 - 11.2	251 (≈ 99.9 µg/mL)	> 125
CN(C)C(=S)SC(=S)N1CCCCC1	50.4 (≈ 12.5 µg/mL)	> 5	25.2 (≈ 6.26 µg/mL)	101 (≈ 25 µg/mL)	> 200	25.2 (≈ 6.26 µg/mL)	50.4 (≈ 12.5 µg/mL)	50.4 (≈ 12.5 µg/mL)	101 (≈ 25 µg/mL)	101 (≈ 25 µg/mL)	202 (≈ 50.1 µg/mL)	101 (≈ 25 µg/mL)	> 50	1.5 - 3.8	101 (≈ 25 µg/mL)	50.4 (≈ 12.5 µg/mL)
CN(C)C(=S)SC(=S)N1CCN(c2cccc(Cl)c2Cl)CC1	> 127	1.59	63.5 (≈ 25 µg/mL)	31.7 (≈ 12.5 µg/mL)	25	> 127	> 127	> 127	31.7 (≈ 12.5 µg/mL)	15.9 (≈ 6.26 µg/mL)	127 (≈ 50.1 µg/mL)	15.9 (≈ 6.26 µg/mL)	12	1.3 - 9.5	127 (≈ 50.1 µg/mL)	63.5 (≈ 25 µg/mL)
CSC(=S)N1CCN(C(=S)SC(=S)N(C)C)CC1	> 147	> 5	294 (≈ 99.9 µg/mL)	> 147	> 17	> 147	> 147	> 147	36.8 (≈ 12.5 µg/mL)	147 (≈ 49.9 µg/mL)	> 147	147 (≈ 49.9 µg/mL)	> 7		735 (≈ 250 µg/mL)	> 147
CCCCSC(=S)N1CCN(C(=S)SC(=S)N(C)C)CC1	131 (≈ 49.9 µg/mL)	> 5	262 (≈ 99.9 µg/mL)	16.3 (≈ 6.23 µg/mL)	> 19	131 (≈ 49.9 µg/mL)	> 131	32.7 (≈ 12.5 µg/mL)	8.16 (≈ 3.11 µg/mL)	32.7 (≈ 12.5 µg/mL)	65.3 (≈ 24.9 µg/mL)	32.7 (≈ 12.5 µg/mL)	> 7		654 (≈ 250 µg/mL)	131 (≈ 49.9 µg/mL)
CN(C)C(=S)SC(=S)N(C)C [BIS(DIMETHYLAMINETHIOCARBONYL)MONOSULFIDE]	60.1 (≈ 12.5 µg/mL)	> 5	60.1 (≈ 12.5 µg/mL)	120 (≈ 25 µg/mL)	> 83	120 (≈ 25 µg/mL)	120 (≈ 25 µg/mL)	60.1 (≈ 12.5 µg/mL)	120 (≈ 25 µg/mL)	60.1 (≈ 12.5 µg/mL)	240 (≈ 50.1 µg/mL)	60.1 (≈ 12.5 µg/mL)	> 20	1.3 - 11.2	240 (≈ 50.1 µg/mL)	120 (≈ 25 µg/mL)
CN(C)C(=S)SC(=S)N1CCCC1	53.4 (≈ 12.5 µg/mL)	3.09	26.7 (≈ 6.26 µg/mL)	107 (≈ 25 µg/mL)	115	26.7 (≈ 6.26 µg/mL)	53.4 (≈ 12.5 µg/mL)	53.4 (≈ 12.5 µg/mL)	107 (≈ 25 µg/mL)	53.4 (≈ 12.5 µg/mL)	214 (≈ 50.1 µg/mL)	53.4 (≈ 12.5 µg/mL)	29	1.5 - 3.8	107 (≈ 25 µg/mL)	53.4 (≈ 12.5 µg/mL)

From ChEMBL document CHEMBL4138228, “Substituted carbamothioic amine-1-carbothioic thioanhydrides as novel trichomonicidal fungicides: Design, synthesis, and biology” (Eur J Med Chem, 2018)
